Laboratory results: PMC4492651 (Drug Design, Development and Therapy, 2015)
Like-named read-outs stand apart in the source and are kept apart here.

Assays:
[1] = tested on: carrageenan-induced thrombosis; assay: Model of carrageenan-induced thrombosis; type: in vivo, KM mice; conditions: n=10; for Black tail length (cm) 24 hours / Black tail occurrence (%) 24 hours: 24 hours after carrageenan; for Black tail length (cm) 24 hours / Black tail length (cm) 48 hours: mean ± SD; for Black tail length (cm) 48 hours / Black tail occurrence (%) 48 hours: 48 hours after carrageenan
HT22 cells = assay: H2O2-induced cytotoxicity in HT22 cells; type: cell-based, murine; conditions: Mus musculus, HT-22, read-out: H2O2-treated HT22 viability percentage
How it was run: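 Murine HT22 cells in DMEM with 10% newborn calf serum, 37°C, 5% CO2. Seeded at 20,000 cells/well and grown 24 h. Pretreated in quadruplicate with test compound (10–100 µM) for 2 h, exposed to 500 µM H2O2 for 1 h, then given fresh medium for 12 h. Viability by MTT. Four separate experiments, mean ± SD.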

[2] = tested on: GSH-Px, SOD, NO and MDA in brain tissue; assay: Antioxidant stress activity in vivo after I/R; set-up: species or system Sprague Dawley rats; conditions: I/R rats; for content of SOD in comparison with the model group: 3d 10, 20 and 50 mg/kg, NBP 20 mg/kg, Eda 3.0 mg/kg
How it was run: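 Male Sprague Dawley rats underwent filament MCAO, 2 h occlusion then reperfusion. Test compound (10, 20, 50 mg/kg; model vehicle oil) given ip 15 min after MCAO onset. At 24 h reperfusion, under chloral hydrate, brains were rinsed in cold saline; ischemic core and penumbra were separated and stored at −70°C. After protein assay, T-SOD and GSH-Px activities, MDA and NO were measured by kits. n=10, mean ± SD, ANOVA/Newman–Keuls.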

[3] = tested on: transient middle cerebral artery occlusion; set-up: species or system Sprague Dawley rats; conditions: rat, in vivo, ip
[4] = 50 mg/kg by gavage daily for 2 days
[5] = 3 mg/kg by gavage daily for 2 days

SMILES	Black tail length (cm) 24 hours [1, 4] [cm]	Black tail occurrence (%) 24 hours [1, 4] [%]	Black tail length (cm) 48 hours [1, 4] [cm]	Black tail occurrence (%) 48 hours [1, 4] [%]	Black tail length (cm) 24 hours [1, 5] [cm]	Black tail occurrence (%) 24 hours [1, 5] [%]	Black tail length (cm) 48 hours [1, 5] [cm]	Black tail occurrence (%) 48 hours [1, 5] [%]	viability at 100 µM (HT22 cells) [%]	levels of GSH-Px activity vs model animals ([2]; ischemic core, 3d 50 mg/kg, Eda 3 mg/kg)	content of SOD in comparison with the model group [2]	infarct size reduced by ([3]; 3 mg/kg) [%]	NO activity ([2]; 20 mg/kg, 24 hours postreperfusion, model 1.51) [U/mg]	infarct size reduced by ([3]; 20 mg/kg) [%]
CC(=O)Oc1ccccc1C(=O)O [ASP, aspirin]	1.5±0.5	30	2.4±0.6	40										
CC1=NN(c2ccccc2)C(=O)C1 [Eda, edaravone]					4.6±1.7	70	4.5±1.8	80	69.9	significantly higher	increased	69.65		
CCCCC1OC(=O)c2ccccc21 (centres unmarked) [NBP, 3-n-butylphthalide]	3.1±0.3	30	3.5±0.5	50					71.5		increased		0.92	26.19
